Source: PubChem BioAssay
Calb FLC: affects C. albicans growth with fluconazole; C. albicans CaCi-2 (fluconazole-resistant clinical isolate) + fluconazole, Alamar Blue growth, 48 h; growth inhibition, % (test concentration not listed); hit rate 0.57% among 300,000; AID 1979;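 active = growth inhibition above about 58% in most replicates, limit read from the data, passing the limit was not always enough; inconclusive = exactly half the replicates above a set limit; inactive = most replicates below a set limit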;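 also: all wells also contain fluconazole at 8 µg/ml as a sub-toxic cotreatment; 0% = median of DMSO wells and 100% = median of geldanamycin control wells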
CSC inhib: blocks cancer stem cells; cancer stem cell-like cells viability, luminescence; inhibition, % at 7.5 µM; hit rate 1.1% among 300,000; in the data active = inhibition above about 75%; inconclusive = no clear call, values can overlap the other calls; tested in HMLE shEcad cells
Beta cell apopt: beta cell apoptosis inhibition. INS-1E cytokine-induced death, ATP luminescence, 48 h; percent of positive-control rescue, neutral wells zero. protection from apoptosis, % (no concentration beside the values). hit rate 0.8% among 300,000;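 active = Every replicate reaches about 75%, or at least half do and their mean reaches it too, limit read from the data; inconclusive = At least half of replicates reach the limit but their mean does not; inactive = Under half of replicates reach the limit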;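 also: 0% = cytokine-treated negative control wells and 100% = positive control rescue; higher means more ATP so stronger rescue from cytokine killing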
SKKanGAS inh: inhibitors of SKKanGAS S. pyogenes growth in kanamycin (SK-promoter or general growth effect); hit rate 1.3% among 300,000; inhibition, % at 7.5 µM; BacTiter-Glo, 6 h;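 active = mean replicate score, as percent of positive control median, at least 50; inconclusive = mean below 50 but one replicate at or above 50; inactive = mean and every replicate below 50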;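 also: strain carries kanamycin resistance gene driven by streptokinase promoter and grows in 40 µg/ml kanamycin; loss of luminescence reflects streptokinase promoter inhibition or plain growth inhibition; 0% = median of DMSO wells and 100% = positive control at its reference dose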
T cruzi repl: blocks replication of Trypanosoma cruzi. T. cruzi beta-gal in NIH3T3, luminescence, 90 h. inhibition, % (test concentration not listed). hit rate 1.4% among 300,000. AID 1885;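 active = mean inhibition across valid replicates above about 55%, limit read from the data; inconclusive = mean below that limit but half or more replicates reach it; inactive = mean below it, under half of replicates reach it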;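 also: signal also drops with host cell toxicity which is not excluded here; 0% = plate median of DMSO wells and 100% = zero luminescence signal; higher percent means less beta-gal luminescence so fewer parasites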
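Read-out: Parasite load inhibition, % | Test system: Mouse NIH/3T3 fibroblasts infected with β-gal-expressing T. cruzi Tulahuen C4 | Amount: 5,000 cells/well | Medium: DMEM, 2% fetal bovine serum | Signal: GalScreen β-gal luminescence, detergent lysis, 60 min | Timing: 3 h attach, ≥90 h co-culture | Also added: Tulahuen C4 trypomastigotes, 5000/well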
Mdm2-MdmX inh: human Mdm2/MdmX binding inhibition; O15151+Q00987; inhibition, % at 8 µM; hit rate 3% among 330,000; SaOS-2 split-luciferase Mdm2/MdmX complementation, luminescence;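 active = inhibition of at least 50% at 8 µM in the primary screen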
Mdm2 MdmX conf: human Mdm2/MdmX binding inhibition, confirmed. shares compounds with Mdm2-MdmX inh. luminescent assay. inhibition, % at 8 µM. hit rate 55% among 10,000. AID 489028; in the data active = inhibition above about 40%
Full FLuc ctr: full-length luciferase inhibition in Mdm2/MdmX counter-screen; shares compounds with Mdm2-MdmX inh; SaOS-2 full-length luciferase counterscreen, luminescence; inhibition, % at 8 µM; hit rate 77% among 6,200;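 active = mean inhibition at 8 µM reaching about 37%, which flags the compound as non-specific, limit read from the data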;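 also: p53-null SaOS-2 cells with luciferase driven by a doxycycline-inducible promoter; compound on cells about two nights before reading with doxycycline added after day one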
Active calls of the source: *. An excerpt weighted towards active compounds, which were near 5.7% of everything screened.

`Cc1ccc(-n2nc3c(N4CCC(C(=O)NCCc5cccs5)CC4)nnc(C)c3c2C)cc1` gave Calb FLC -6.6, CSC inhib 13.8, Beta cell apopt 6.8, SKKanGAS inh 2.0, T cruzi repl 34.9, Mdm2-MdmX inh 54.5*, Mdm2 MdmX conf 37.1 and Full FLuc ctr 89.2*.
`Cc1ccc(N(C(=O)Cc2c[nH]c3ccccc23)C(C(=O)NC2CCCCC2)c2ccco2)cc1` (stereo not drawn) gave Calb FLC 28.8, CSC inhib -5.0, Beta cell apopt -14.4, SKKanGAS inh 15.8, T cruzi repl 37.8, Mdm2-MdmX inh 54.9*, Mdm2 MdmX conf 40.1* and Full FLuc ctr 85.7*.
`COC(=O)c1c(NC(=O)CSc2ncnc3c2cnn3-c2ccccc2Cl)sc2c1CCCC2` gave Calb FLC -1.4, CSC inhib 11.5, Beta cell apopt 7.1, SKKanGAS inh -3.4, T cruzi repl 22.1, Mdm2-MdmX inh 53.3* and Mdm2 MdmX conf 12.8.
Screening COc1ccc2nc(C)cc(Nc3ccc(N4CCN(C)CC4)cc3)c2c1 returned Calb FLC -3.8, CSC inhib 22.0, Beta cell apopt 72.7, SKKanGAS inh 6.9, T cruzi repl 45.2, Mdm2-MdmX inh 99.0*, Mdm2 MdmX conf 89.6* and Full FLuc ctr 36.5*.
Screening N#C/C(=C\C=C\c1ccccc1[N+](=O)[O-])C(=O)NCc1ccccc1 returned Calb FLC -8.5, CSC inhib 55.8, Beta cell apopt -28.0, SKKanGAS inh 0.6, T cruzi repl -41.2, Mdm2-MdmX inh 96.9*, Mdm2 MdmX conf 66.5* and Full FLuc ctr 17.4.
O=C(OCC(=O)N1CCc2ccccc21)c1n[nH]c(=O)c2ccccc12 was read as CSC inhib -7.9, Beta cell apopt 2.0 and Mdm2-MdmX inh 18.4.
`COc1ccc(F)cc1S(=O)(=O)NCC(c1ccco1)N1CCc2ccccc2C1` (stereo not drawn) gave Calb FLC 17.3, CSC inhib -3.8, SKKanGAS inh 7.8, T cruzi repl 14.0 and Mdm2-MdmX inh 16.9.
`CCOC(=O)N1CCN(C(=O)c2cc(-c3ccncc3)nc3ccccc23)CC1` gave Calb FLC 7.9, CSC inhib 31.3, Beta cell apopt 8.8, SKKanGAS inh -4.1, T cruzi repl 26.3, Mdm2-MdmX inh 56.7*, Mdm2 MdmX conf 65.8* and Full FLuc ctr 55.5*.
For CC(=O)c1ccc(Nc2cc(C)nc3c(C)cccc23)cc1 the results were Calb FLC 7.6, CSC inhib 54.3, Beta cell apopt 22.9, SKKanGAS inh 1.6, T cruzi repl -1.2 and Mdm2-MdmX inh 33.5.
Screening COC(=O)/C(=C\c1cc(OC)c(OC)c(OC)c1)c1nc2ccccc2[nH]1 returned Calb FLC -3.3, CSC inhib 11.8, Beta cell apopt -6.2, SKKanGAS inh 1.4, T cruzi repl 5.1 and Mdm2-MdmX inh 8.2.
For CCc1ccccc1N(C)S(=O)(=O)c1cc(-c2cc(C)no2)ccc1OC the results were Calb FLC 52.8, CSC inhib 51.2, Beta cell apopt -13.0, SKKanGAS inh 3.5, T cruzi repl 18.0 and Mdm2-MdmX inh 36.8.
For COc1cccc(NC(=O)CN(C)CC(=O)Nc2ccc(C)c([N+](=O)[O-])c2)c1 the results were Calb FLC -3.3, CSC inhib -7.6, Beta cell apopt -12.1, SKKanGAS inh -2.4, T cruzi repl 1.0, Mdm2-MdmX inh 61.2*, Mdm2 MdmX conf 46.4* and Full FLuc ctr 41.7*.
For O=C(CSc1nnc(-c2ccccc2)o1)Nc1ccccc1F the results were Calb FLC -2.7, CSC inhib 58.2, Beta cell apopt 11.1, SKKanGAS inh -6.7, T cruzi repl -5.3 and Mdm2-MdmX inh -5.9.
For Cc1cc(OCCCCCn2ccnc2)cc(C)c1Cl the results were Calb FLC 20.6, CSC inhib 0.6, Beta cell apopt -4.2, SKKanGAS inh 32.8, T cruzi repl 49.0 and Mdm2-MdmX inh 23.4.
For CC1=Nc2cc(C(=O)NCCN3CCOCC3)ccc2Sc2c(C)ccc(C)c21 the results were Calb FLC -2.3, CSC inhib 41.8, Beta cell apopt 0.6, SKKanGAS inh 2.6, T cruzi repl -0.5, Mdm2-MdmX inh 64.1*, Mdm2 MdmX conf 51.8* and Full FLuc ctr 46.6*.
O=c1c2ccccc2nc(-c2ccccc2Cl)n1O was read as Calb FLC 18.1, CSC inhib -8.7, Beta cell apopt -1.7, SKKanGAS inh -3.0, T cruzi repl -0.3 and Mdm2-MdmX inh 30.0.
For COc1cccc(CN(C)C(=O)CCNC(=O)c2ccco2)c1 the results were Beta cell apopt -4.0 and Mdm2-MdmX inh 20.1.
Cc1ccccc1CN(C)CC(=O)Nc1ccccc1Oc1ccccc1 was read as Calb FLC -8.3, Beta cell apopt -3.9, SKKanGAS inh 3.3, T cruzi repl 36.9 and Mdm2-MdmX inh 7.6.
For Cc1cc(C)n(-c2nc(NCCCN(C)C)c3c4c(sc3n2)CCCC4)n1 the results were Calb FLC 50.0, CSC inhib 1.8, Beta cell apopt 36.0, SKKanGAS inh -0.5, T cruzi repl 40.5, Mdm2-MdmX inh 54.1* and Mdm2 MdmX conf 29.6.
Screening CC(=O)c1ccc(Nc2c3c(nc4ccccc24)CCCC3)cc1 returned Calb FLC 0.2, CSC inhib 64.1, Beta cell apopt 13.2, SKKanGAS inh -13.1, T cruzi repl -1.1 and Mdm2-MdmX inh 45.4.
O=C(COC(=O)c1c(Cl)ccc(Cl)c1Cl)NCC1CCCO1 (stereo not drawn) was read as CSC inhib 2.6, Beta cell apopt -3.7 and Mdm2-MdmX inh -6.0.
`CS(=O)(=O)c1ccc2nc(NC(=O)Nc3cccc(Cl)c3)sc2c1` gave Calb FLC 4.2, CSC inhib 63.0, Beta cell apopt 50.9, SKKanGAS inh -3.9, T cruzi repl 2.1, Mdm2-MdmX inh 91.7*, Mdm2 MdmX conf 64.2* and Full FLuc ctr 76.8*.
`Cc1cc(N/N=C/c2ccc(O)cc2)c2cccc(C)c2n1` gave Calb FLC 1.3, CSC inhib 22.5, Beta cell apopt 43.5, SKKanGAS inh 4.1, T cruzi repl 46.6, Mdm2-MdmX inh 65.5* and Mdm2 MdmX conf 4.3.
Cc1cc(C(C)(C)C)ccc1OCC(=O)N/N=C\c1c(C)n(C)n(-c2ccccc2)c1=O was read as Calb FLC 7.7, Beta cell apopt -5.7, SKKanGAS inh -3.1, T cruzi repl -5.3 and Mdm2-MdmX inh 9.3.
